Source: ChEMBL document CHEMBL3085751, “Synthesis of some new pyrazole-based 1,3-thiazoles and 1,3,4-thiadiazoles as anticancer agents” (Eur J Med Chem, 2013)

Assays:
Assay type in all cases: functional, cell-based
A549 = assay: Cytotoxicity against human A549 cells after 72 hrs by SRB assay; conditions: A549, 72 h
In short: (§1)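 Cells kept as monolayers at 37 °C in 5% CO2 with 10% heat-inactivated FBS; A549 was grown in DMEM, HepG2 and MCF-7 in RPMI. Trypsinized cells were seeded at 1000-2000/well, left 24 h, then exposed 72 h to a range of concentrations. Cells were fixed with 10% TCA (1 h, 4 °C) and stained with 0.4% SRB in 1% acetic acid for 10 min. Dye was dissolved in Tris-HCl, OD read at 564 nm, and IC50 taken from %-viability dose-response curves.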

MCF7 = assay: Cytotoxicity against human MCF7 cells after 72 hrs by SRB assay; conditions: MCF7, 72 h; in short: as §1
HepG2 = assay: Cytotoxicity against human HepG2 cells after 72 hrs by SRB assay; conditions: HepG2, 72 h; in short: as §1

**Q.** CCOC(=O)c1nn(-c2ccc([N+](=O)[O-])cc2)/c(=N/c2nc(-c3c(C)n(C)n(-c4ccccc4)c3=O)cs2)s1 was tested. Which IC50 (A549) did it give?
**A.** 8.68 µM

**Q.** And the IC50 (MCF7)?
**A.** 10 µM

**Q.** What about the IC50 (HepG2) of the same compound?
**A.** 8.11 µM

**Q.** How did the IC50 (A549) turn out when COc1ccc(/C=C2\S/C(=N\c3nc(-c4c(C)n(C)n(-c5ccccc5)c4=O)cs3)N(c3ccccc3)C2=O)cc1 was run?
**A.** 9.1 µM

**Q.** What about the IC50 (MCF7) of the same compound?
**A.** 26.1 µM

**Q.** And the IC50 (HepG2)?
**A.** 13.2 µM

**Q.** What does the source list for CC(=O)c1nn(-c2ccc([N+](=O)[O-])cc2)/c(=N/c2nc(-c3c(C)n(C)n(-c4ccccc4)c3=O)cs2)s1?
**A.** IC50 (A549): > 100 µM; IC50 (MCF7): > 100 µM; IC50 (HepG2): > 100 µM

**Q.** CCOC(=O)c1nn(-c2ccc(C)cc2)/c(=N/c2nc(-c3c(C)n(C)n(-c4ccccc4)c3=O)cs2)s1 was tested. Which IC50 (A549) did it give?
**A.** > 100 µM

**Q.** And the IC50 (MCF7)?
**A.** > 100 µM

**Q.** What about the IC50 (HepG2) of the same compound?
**A.** > 100 µM

**Q.** How did the IC50 (A549) turn out when Cc1c(-c2csc(/N=C3\SCC(=O)N3c3ccccc3)n2)c(=O)n(-c2ccccc2)n1C was run?
**A.** > 100 µM

**Q.** What about the IC50 (MCF7) of the same compound?
**A.** > 100 µM

**Q.** What about the IC50 (HepG2) of the same compound?
**A.** 70.5 µM

**Q.** CCOC(=O)c1nn(-c2ccc(OC)cc2)/c(=N/c2nc(-c3c(C)n(C)n(-c4ccccc4)c3=O)cs2)s1 was tested. Which IC50 (A549) did it give?
**A.** 13.1 µM

**Q.** What about the IC50 (MCF7) of the same compound?
**A.** 15.9 µM

**Q.** And the IC50 (HepG2)?
**A.** 12.9 µM

**Q.** COc1ccc(-n2nc(C(C)=O)s/c2=N\c2nc(-c3c(C)n(C)n(-c4ccccc4)c3=O)cs2)cc1 was tested. Which IC50 (A549) did it give?
**A.** 26.5 µM

**Q.** What about the IC50 (MCF7) of the same compound?
**A.** 64.5 µM

**Q.** And the IC50 (HepG2)?
**A.** 41.2 µM

**Q.** How did the IC50 (A549) turn out when CC(=O)c1nn(-c2ccccc2)/c(=N/c2nc(-c3c(C)n(C)n(-c4ccccc4)c3=O)cs2)s1 was run?
**A.** > 100 µM

**Q.** What about the IC50 (MCF7) of the same compound?
**A.** > 100 µM

**Q.** What about the IC50 (HepG2) of the same compound?
**A.** 67.1 µM

**Q.** What does the source list for CC(=O)c1nn(-c2ccc(C)cc2)/c(=N/c2nc(-c3c(C)n(C)n(-c4ccccc4)c3=O)cs2)s1?
**A.** IC50 (A549): 20.7 µM; IC50 (MCF7): 56.8 µM; IC50 (HepG2): 31.7 µM

**Q.** Cc1c(-c2csc(/N=C3\S/C(=C\c4ccco4)C(=O)N3c3ccccc3)n2)c(=O)n(-c2ccccc2)n1C was tested. Which IC50 (A549) did it give?
**A.** 13.7 µM

**Q.** What about the IC50 (MCF7) of the same compound?
**A.** 22.4 µM

**Q.** What about the IC50 (HepG2) of the same compound?
**A.** 16.6 µM

**Q.** Which results are given for Cc1c(-c2csc(/N=C3\S/C(=C\c4ccccc4)C(=O)N3c3ccccc3)n2)c(=O)n(-c2ccccc2)n1C?
**A.** IC50 (A549): > 100 µM; IC50 (MCF7): > 100 µM; IC50 (HepG2): 63.4 µM

**Q.** For Cc1c(-c2csc(/N=C3\S/C(=C\c4ccc(Cl)cc4)C(=O)N3c3ccccc3)n2)c(=O)n(-c2ccccc2)n1C, which IC50 (A549) is on record?
**A.** > 100 µM

**Q.** What about the IC50 (MCF7) of the same compound?
**A.** > 100 µM

**Q.** What about the IC50 (HepG2) of the same compound?
**A.** > 100 µM

**Q.** Which results are given for Cc1c(-c2csc(NC(=S)Nc3ccccc3)n2)c(=O)n(-c2ccccc2)n1C?
**A.** IC50 (A549): 7.74 µM; IC50 (MCF7): 10.1 µM; IC50 (HepG2): 8.35 µM

**Q.** How did the IC50 (A549) turn out when Cc1c(-c2csc(/N=C3\S/C(=C\c4ccc(N(C)C)cc4)C(=O)N3c3ccccc3)n2)c(=O)n(-c2ccccc2)n1C was run?
**A.** > 100 µM

**Q.** What about the IC50 (MCF7) of the same compound?
**A.** > 100 µM

**Q.** What about the IC50 (HepG2) of the same compound?
**A.** > 100 µM

**Q.** Which IC50 (A549) does the source give for COc1cccc2c1C(=O)c1c(O)c3c(c(O)c1C2=O)C[C@@](O)(C(=O)CO)C[C@@H]3O[C@H]1C[C@H](N)[C@H](O)[C@H](C)O1 [DOXORUBICIN] here?
**A.** 0.411 µM

**Q.** What about the IC50 (HepG2) of the same compound?
**A.** 0.877 µM

**Q.** For CC(=O)c1nn(-c2ccc(Cl)cc2)/c(=N/c2nc(-c3c(C)n(C)n(-c4ccccc4)c3=O)cs2)s1, which IC50 (A549) is on record?
**A.** > 100 µM

**Q.** And the IC50 (MCF7)?
**A.** > 100 µM

**Q.** What about the IC50 (HepG2) of the same compound?
**A.** > 100 µM

**Q.** How did the IC50 (A549) turn out when CCOC(=O)c1nn(-c2ccc(Cl)cc2)/c(=N/c2nc(-c3c(C)n(C)n(-c4ccccc4)c3=O)cs2)s1 was run?
**A.** > 100 µM

**Q.** And the IC50 (MCF7)?
**A.** > 100 µM

**Q.** What about the IC50 (HepG2) of the same compound?
**A.** > 100 µM

**Q.** Cc1ccc(/C=C2\S/C(=N\c3nc(-c4c(C)n(C)n(-c5ccccc5)c4=O)cs3)N(c3ccccc3)C2=O)cc1 was tested. Which IC50 (A549) did it give?
**A.** > 100 µM

**Q.** What about the IC50 (MCF7) of the same compound?
**A.** > 100 µM

**Q.** And the IC50 (HepG2)?
**A.** > 100 µM

**Q.** How did the IC50 (A549) turn out when Cc1c(-c2csc(/N=c3\sc(-c4ccccc4)nn3-c3ccccc3)n2)c(=O)n(-c2ccccc2)n1C was run?
**A.** > 100 µM

**Q.** What about the IC50 (MCF7) of the same compound?
**A.** > 100 µM

**Q.** What about the IC50 (HepG2) of the same compound?
**A.** > 100 µM

**Q.** Which IC50 (A549) does the source give for CCOC(=O)c1nn(-c2ccccc2)/c(=N/c2nc(-c3c(C)n(C)n(-c4ccccc4)c3=O)cs2)s1 here?
**A.** > 100 µM

**Q.** What about the IC50 (MCF7) of the same compound?
**A.** > 100 µM

**Q.** What about the IC50 (HepG2) of the same compound?
**A.** > 100 µM
